Reference: ChEMBL document CHEMBL1799971, “Bivalent dopamine D2 receptor ligands: synthesis and binding properties” (J Med Chem, 2011)
Activity calls are given as the source filed them. The rule behind the calls is not given here.

How the values were obtained:
[1] = biological target: T1, D(2) dopamine receptor (Homo sapiens, UniProt P14416); experiment: Displacement of [3H]spiperone from human D2long receptor expressed in CHO cells
[2] = biological target: T2, D(4) dopamine receptor (Homo sapiens, UniProt P21917); experiment: Displacement of [3H]spiperone from human D4.4 receptor expressed in CHO cells; format: cell-based
T2 sequence (P21917 whole entry): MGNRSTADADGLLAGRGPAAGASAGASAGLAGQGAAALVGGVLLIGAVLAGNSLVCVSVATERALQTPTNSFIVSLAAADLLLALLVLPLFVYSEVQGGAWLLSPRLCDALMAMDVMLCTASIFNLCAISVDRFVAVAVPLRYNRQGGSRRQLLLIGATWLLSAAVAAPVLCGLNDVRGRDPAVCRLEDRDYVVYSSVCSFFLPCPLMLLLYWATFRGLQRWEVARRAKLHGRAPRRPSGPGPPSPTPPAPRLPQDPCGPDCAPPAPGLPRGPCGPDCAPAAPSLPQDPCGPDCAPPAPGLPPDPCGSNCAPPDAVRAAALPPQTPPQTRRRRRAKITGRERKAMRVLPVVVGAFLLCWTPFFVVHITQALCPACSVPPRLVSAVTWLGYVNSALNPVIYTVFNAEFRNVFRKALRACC

[3] = biological target: D(3) dopamine receptor (Homo sapiens, UniProt P35462); experiment: Displacement of [3H]spiperone from human D3 receptor expressed in CHO cells; format: cell-based
Chain of D(3) dopamine receptor (P35462 whole entry): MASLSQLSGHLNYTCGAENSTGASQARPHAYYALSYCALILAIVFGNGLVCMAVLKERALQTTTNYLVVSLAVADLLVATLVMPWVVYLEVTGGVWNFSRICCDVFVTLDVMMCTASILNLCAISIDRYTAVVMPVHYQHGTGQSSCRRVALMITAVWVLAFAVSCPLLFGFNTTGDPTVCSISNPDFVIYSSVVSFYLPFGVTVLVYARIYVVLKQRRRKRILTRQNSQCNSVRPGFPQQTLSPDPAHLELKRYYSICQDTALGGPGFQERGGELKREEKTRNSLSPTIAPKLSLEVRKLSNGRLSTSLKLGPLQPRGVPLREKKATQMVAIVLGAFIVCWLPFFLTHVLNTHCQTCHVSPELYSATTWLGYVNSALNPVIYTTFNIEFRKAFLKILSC

[4] = biological target: T1, D(2) dopamine receptor; experiment: Displacement of [3H]spiperone from human D2short receptor expressed in CHO cells; format: cell-based
[5] = biological target: D(1A) dopamine receptor (Sus scrofa, UniProt P50130); experiment: Displacement of [3H]SCH23390 from D1 receptor from porcine cerebral cortex homogenates; format: tissue-based
Chain of D(1A) dopamine receptor (P50130 whole entry): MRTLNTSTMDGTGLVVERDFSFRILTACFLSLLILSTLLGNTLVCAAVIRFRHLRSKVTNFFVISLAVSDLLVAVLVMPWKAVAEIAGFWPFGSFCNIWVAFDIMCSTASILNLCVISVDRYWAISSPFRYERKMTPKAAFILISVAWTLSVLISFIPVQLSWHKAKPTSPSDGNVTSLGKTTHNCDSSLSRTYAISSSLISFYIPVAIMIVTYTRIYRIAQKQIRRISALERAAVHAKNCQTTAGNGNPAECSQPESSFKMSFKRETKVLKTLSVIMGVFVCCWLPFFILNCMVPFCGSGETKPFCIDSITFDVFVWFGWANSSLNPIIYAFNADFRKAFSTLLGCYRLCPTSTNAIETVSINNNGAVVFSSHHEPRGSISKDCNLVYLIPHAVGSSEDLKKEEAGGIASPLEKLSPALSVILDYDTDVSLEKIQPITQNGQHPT
Summary of the method: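 Porcine cerebral cortex homogenate membranes at 40–60 μg/mL protein (Lowry, BSA standard). Competition curves were fitted to a sigmoid by nonlinear regression, with log EC50 and Hill coefficient as free parameters.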

[6] = organism: Homo sapiens; experiment: Selectivity ratio of Ki for human D4.4 receptor to Ki for human D3 receptor
[7] = biological target: T1, D(2) dopamine receptor; experiment: Antagonist activity at human D2long receptor expressed in CHO10001 cells assessed as inhibition of agonist-stimulated [3H]thymidine incorporation into cells by mitogenesis assay; format: functional, cell-based
[8] = biological target: T1, D(2) dopamine receptor; experiment: Displacement of [3H]spiperone from human D2 receptor expressed in CHO cells assessed as dissociation half life; format: cell-based
[9] = biological target: T1, D(2) dopamine receptor; experiment: Displacement of [3H]spiperone from human D2short receptor expressed in CHO cells in presence of 100 mM sodium chloride; format: cell-based
Summary of the method: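 Buffer was 50 mM Tris, 1.0 mM EDTA, 5.0 mM MgCl2, 100 μg/mL bacitracin and 5 μg/mL soybean trypsin inhibitor, pH 7.4, plus NaCl at a final 100 mM. Curves were fitted by sigmoidal nonlinear regression with a free Hill coefficient.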

T1 sequence (P14416 whole entry): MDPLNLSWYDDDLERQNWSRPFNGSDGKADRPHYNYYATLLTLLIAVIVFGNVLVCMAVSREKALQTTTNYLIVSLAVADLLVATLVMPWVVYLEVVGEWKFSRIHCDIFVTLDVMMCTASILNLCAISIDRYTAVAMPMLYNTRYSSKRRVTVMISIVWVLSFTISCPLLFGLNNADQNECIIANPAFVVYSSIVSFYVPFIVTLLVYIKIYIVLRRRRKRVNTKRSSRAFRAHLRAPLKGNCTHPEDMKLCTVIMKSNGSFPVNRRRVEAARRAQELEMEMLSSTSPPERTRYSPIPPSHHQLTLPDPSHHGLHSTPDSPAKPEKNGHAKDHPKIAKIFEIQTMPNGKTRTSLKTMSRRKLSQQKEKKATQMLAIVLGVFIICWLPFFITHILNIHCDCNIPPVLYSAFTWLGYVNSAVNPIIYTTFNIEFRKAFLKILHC

Structure (SMILES)	Ki [1] [nM]	Ki [2] [nM]	Ki [3] [nM]	Ki [4] [nM]	Ki [5] [nM]	Ratio Ki [6]	inhibition [7]	T1/2 [8] [h]	Ki [9] [nM]
COc1cc(CN2CCN(c3ccccc3OC)CC2)ccc1OCCCCc1cn(CCCCCCCCCCn2cc(CCCCOc3ccc(CN4CCN(c5ccccc5OC)CC4)cc3OC)nn2)nn1	17	11	74	8.2	300	–	–	–	–
COc1cc(CN2CCN(C)CC2)ccc1OCCCc1cn(CCCCCCCCn2cc(CCCOc3ccc(CN4CCN(c5ccccc5OC)CC4)cc3OC)nn2)nn1	–	12	–	–	980	–	–	–	–
COc1cc(CN2CCN(c3ccccc3OC)CC2)ccc1OCCCc1cn(CCCCCCCCCCn2cc(CCCOc3ccc(CN4CCN(c5ccccc5OC)CC4)cc3OC)nn2)nn1	23	19	96	17	250	–	–	–	–
COc1cc(CN2CCN(c3ccccc3OC)CC2)ccc1OCCCc1cn(CCOCCOCCOCCn2cc(CCCOc3ccc(CN4CCN(c5ccccc5OC)CC4)cc3OC)nn2)nn1	4.8	19	72	6.2	270	–	–	–	–
CCCCn1cc(CCCCOc2ccc(CN3CCN(c4ccccc4OC)CC3)cc2OC)nn1	52	13	590	67	2500	–	–	–	–
COc1cc(CN2CCN(c3ccccc3OC)CC2)ccc1OCCCc1cn(CCCCCCCCn2cc(CCCOc3ccc(CN4CCN(C5CCCCC5)CC4)cc3OC)nn2)nn1	–	19	–	–	480	–	–	–	–
COc1cc(CN2CCN(c3ccccc3OC)CC2)ccc1OCCCc1cn(CCCCCCCCn2cc(CCCOc3ccc(CN4CCN(c5ccccc5OC)CC4)cc3OC)nn2)nn1	–	15	–	–	220	5	Active	2.17	12
CCCc1cn(CCCCCCCCn2cc(CCCOc3ccc(CN4CCN(c5ccccc5OC)CC4)cc3OC)nn2)nn1	36	14	230	32	400	–	–	–	–
COc1cc(CN2CCN(c3ccccc3OC)CC2)ccc1OCCCc1cn(CCOCCOCCn2cc(CCCOc3ccc(CN4CCN(c5ccccc5OC)CC4)cc3OC)nn2)nn1	2.8	12	61	3.7	220	–	–	–	–

Now those with a lower Ki [2], led by results:

Ki [1] [nM]	Ki [2] [nM]	Ki [3] [nM]	Ki [4] [nM]	Ki [5] [nM]	Ratio Ki [6]	inhibition [7]	T1/2 [8] [h]	Ki [9] [nM]	Structure (SMILES)
3.3	6.8	36	3.4	390	–	–	–	–	COc1cc(CN2CCN(c3ccccc3OC)CC2)ccc1OCc1cn(CCOCCOCCn2cc(COc3ccc(CN4CCN(c5ccccc5OC)CC4)cc3OC)nn2)nn1
63	3.3	320	70	2300	80	–	–	–	CCCCn1cc(COc2ccc(CN3CCN(c4ccccc4OC)CC3)cc2OC)nn1
18	6.4	250	16	870	–	–	–	–	CCOCCn1cc(CCCOc2ccc(CN3CCN(c4ccccc4OC)CC3)cc2OC)nn1
68	8.4	440	100	3800	–	–	–	–	CCOCCn1cc(COc2ccc(CN3CCN(c4ccccc4OC)CC3)cc2OC)nn1
16	5.4	31	25	210	5	–	–	–	COc1cc(CN2CCN(c3ccccc3OC)CC2)ccc1OCc1cn(CCCCCCCCn2cc(COc3ccc(CN4CCN(c5ccccc5OC)CC4)cc3OC)nn2)nn1
–	7.2	–	–	1500	80	Active	2	35	CCCCn1cc(CCCOc2ccc(CN3CCN(c4ccccc4OC)CC3)cc2OC)nn1
